The values below come from PubChem BioAssay AID1800 (The Scripps Research Institute Molecular Screening Center, 2009).

The campaign covered roughly 290,000 compounds. About 1,600 (0.55%) were called active.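 How the source made its calls: active means inhibition above the mean of all tested compounds plus 3 SD, set per campaign (cut at about 35% in these data); inactive means the rest.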 Many of the other results were omitted from the sample, so actives are more common in it than they were.

This test deals with Hepatitis C virus NS3 helicase. Description: inhibitors of HCV NS3 helicase, primary screen, biochemical, Cy5 molecular beacon fluorescence (AID 1800).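 Further: 0% = DMSO wells and 100% = thioflavine S control wells.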 Particulars: NS3 helicase DNA unwinding, at 10.9 µM, stronger effect = higher value. The gist of the method:
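System: HCV NS3 helicase fragment; control set: DMSO and thioflavine S; technique: Cy5 fluorescence at 0 and 60 min, beacon hairpin quenching; reagent: beacon DNA duplex substrate plus ATP; replicates: singlicate; schedule: 1 h reaction at 25 °C, ATP-initiated; medium: MOPS buffer pH 6.5 with MgCl2, DTT, Tween20, BSA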
Regarding `Cc1nnc(SCC(=O)N/N=C/c2cn(-c3ccccc3)nc2-c2ccc(F)cc2)n1-c1ccccc1`, the inhibition (usually the drop in the measured response relative to a control, in per cent) was -0.42% (inactive).
`CC1CCCN(c2ccc(C(=O)NCCc3ccccc3)cn2)C1` (stereo not given): the inhibition is -1.78% (inactive).
For the compound `Cc1ccc(OCc2cc(C(=O)N(C)CCn3ccnc3C)no2)cc1C`, the inhibition was -14.7% (inactive).
With `CCOC(=O)c1c(-c2ccccc2)oc2ccc(OCC(N)=O)cc12` the figure was -0.28% (inactive); with `COc1cccc(C(=O)CC(=O)C(=O)Nc2ccc([N+](=O)[O-])cc2C)c1`, 37.6% (active).
As to `COc1ccc(/C=N/OCc2ccccc2C#N)c(OC)c1`, the inhibition was -11.6% (inactive).
In the case of `Cc1ccc(C(=O)O)cc1-c1ccc(/C=C2\SC(=O)N(CC(=O)Nc3ccc4c(c3)OCO4)C2=O)o1`, the inhibition was 46.3% (active).
Take `Nc1c(Cl)cc(-c2csc(N3CCCC3c3nc4cc(Cl)c(Cl)cc4n3CCOCCO)n2)cc1Cl` (stereo not given): the inhibition was -4.48% (inactive).
Consider `Cc1nc2nc(SCC(=O)NCc3ccco3)nn2c(C)c1Cc1ccccc1`, for which the inhibition was 2.25% (inactive).
On to `CSc1nc2ccccc2c(=O)n1Cc1ccc(F)cc1`, for which the inhibition is -9.76% (inactive).
With `O=C(CCC(=O)n1ncc2ccccc21)NCc1ccccc1Cl`, the inhibition is 12.6% (inactive).
With `CCOC(=O)c1c(-c2ccccc2)oc2cc(Br)c(O)c(C=O)c12` the figure was 63.8% (active).
`COc1ccc(-c2cc(C(=O)N3CCN(Cc4ccc5c(c4)OCO5)CC3)on2)cc1OC`: the inhibition was -19.4% (inactive).
In the case of `CC(=O)Oc1cccc(N2C(=O)C3CC=C(Cl)CC3C2=O)c1` (stereo not given), the inhibition was 6.02% (inactive).
With `COc1ccc(-c2ocnc2C(=O)Nc2ccc3c(c2)CCC3)cc1`, the inhibition was -14.4% (inactive).
Take `Cc1ccc(-n2nc3c(=O)n(C(C)C(=O)NCc4ccc5c(c4)OCO5)nc(C)c3c2C)cc1` (stereo not given): the inhibition was 4.33% (inactive).
Consider `CCOc1ccc(C2C(C#N)=C(N)N(N(C)C)C3=C2C(=O)CCC3)cc1` (stereo not given), for which the inhibition was 6.79% (inactive).
Consider `COc1cccc(C2Nc3cccc4cccc(c34)N2)c1`, for which the inhibition was -11.8% (inactive).
As to `COc1ccc(C2C3=C(CCCC3=O)N(CC(=O)O)C3=C2C(=O)CCC3)cc1`, the inhibition is 2.66% (inactive).
`COc1ccc(S(=O)(=O)NCC(=O)NC2CC2)cc1OC`: the inhibition was 22.6% (inactive).
Consider `O=C(NCc1ccccn1)c1ccc2nc(-c3ccco3)c(-c3ccco3)nc2c1`, for which the inhibition was 31.3% (inactive).
Take `COc1ccc(C(=O)Nc2ccccc2C(=O)NCc2ccco2)cc1`: the inhibition is -9.8% (inactive).
In the case of `Cc1occc1C(=O)N/N=C/c1ccc(-c2cccc([N+](=O)[O-])c2)o1`, the inhibition was 45.3% (active).
Turning to `Cc1ccc(S(=O)(=O)NCC(=O)N(CC(=O)NCC2CCCO2)c2cccc(F)c2)cc1` (stereo not given), the inhibition is -2.87% (inactive).
Regarding `COc1cccc(NC(=O)CSc2nnc(Cc3ccc(OC)c(OC)c3)o2)c1`, the inhibition is -10.1% (inactive).
With `O=C1NN(c2ccccc2)C(=O)/C1=C/c1ccc(-c2cccc(C(=O)O)c2)o1` the figure was 54.3% (active).
As for `COc1cc(/C=C2/C(=O)NN(c3cccc(Cl)c3)C2=O)cc(Br)c1O`, the inhibition was 64.2% (active).
Regarding `Cc1ccc(/C=C/C(=O)Nc2ccc([N+](=O)[O-])c(NC(=O)/C=C/c3ccc(C)o3)c2)o1`, the inhibition is 46.7% (active).
As to `Oc1oc(-c2ccccc2Br)nc1/C=N/c1ccccn1`, the inhibition is -6.78% (inactive).
In the case of `CCC(C(=O)OC)n1cnc2c(oc3ccccc32)c1=O` (stereo not given), the inhibition is -6.44% (inactive).
For the compound `COc1ccc(C(=O)N(C)CC(O)c2ccccc2)cc1OC1CCN(C(C)=O)CC1` (stereo not given), the inhibition was 32.3% (inactive).
Take `C/C(=C\c1ccco1)C1Nc2cccc3cccc(c23)N1`: the inhibition was 15% (inactive).
In the case of `CNc1nnc(-c2ccco2)s1`, the inhibition was -1.81% (inactive).
Turning to `O=C(CCl)NNc1cccc(Cl)n1`, the inhibition is 60.9% (active).
`Cc1ccc(C2Nc3cccc4cccc(c34)N2)cc1`: the inhibition was 38.8% (active).
To `O=C(NCc1ccccc1)C(=O)NCC1OCCN1S(=O)(=O)c1ccc(Br)cc1` (stereo not given) belongs -0.44% (inactive); to `O=C1CC(N2CCN(c3ccc(F)cc3)CC2)C(=O)N1c1ccccc1` (stereo not given), -13.4% (inactive).
For `CC(=O)N(C)c1ccc(NC(=O)C(F)(F)F)cc1`, the inhibition is -2.62% (inactive).
With `Cc1cc(N2C(=O)C(O)=C(C(=O)c3ccc(C)o3)C2c2ccc(OCc3ccccc3)cc2)no1` (stereo not given) the figure was 87.7% (active); with `CN(CCc1ccccc1)c1ccc([N+](=O)[O-])cn1`, -0.4% (inactive).
Consider `O=c1c(-c2ccccc2Cl)c[nH]n1-c1ccccc1`, for which the inhibition is 3.07% (inactive).
Turning to `O=C(CC1C(=O)NCCN1C(=O)c1ccc([N+](=O)[O-])cc1)Nc1cccc(Cl)c1` (stereo not given), the inhibition was -5.86% (inactive).
`O=C1N/C(=C/c2cccn2-c2ccccc2)C(=O)N1c1cccc(Cl)c1`: the inhibition was 43% (active).
For the compound `Cc1cccc(N=C2NC(=O)/C(=C/c3cn(C)c4ccccc34)S2)c1`, the inhibition is -2.21% (inactive).
On to `CCOc1ccc(CN2CCNC(=O)C2CC(=O)NCCCC2CCCC2)cc1` (stereo not given), for which the inhibition was -18.7% (inactive).
In the case of `O=C1CCN(C(=S)NCCc2ccccc2)CC1`, the inhibition was -6.74% (inactive).
To `CCNC(=O)N1CCCC(C(=O)c2ccc(-c3ccccc3)cc2)C1` (stereo not given) belongs -0.46% (inactive); to `O=C(Oc1ccc([N+](=O)[O-])cc1)c1ccc(Cl)c(S(=O)(=O)N2CCCCC2)c1`, 7.15% (inactive).
For the compound `CN(C)c1ccc(N/C=C/C(=O)C(F)(F)F)cc1`, the inhibition is 47.6% (active).
Turning to `N#C/C=C(/c1ccc(F)cc1)N1CCOCC1`, the inhibition was 40.5% (active).
With `Cc1ccc(Nc2c3c(nc4ccccc24)CCC3)cc1` the figure was -35.6% (inactive).
Regarding `COc1ccc(/C=C/C(=O)c2cc(Br)ccc(=O)c2O)cc1`, the inhibition was 45.2% (active).
For the compound `COC(=O)COc1ccc2c(c1C)O/C(=C\c1ccco1)C2=O`, the inhibition is 90.2% (active).
For `COc1ccc2oc(C(=O)NCC(Cc3ccccc3)N(C)C)c(C)c2c1` (stereo not given), the inhibition is -39.7% (inactive).
As to `COc1ccc(NC(=O)CCN2C(=O)/C(=C/c3ccc4c(c3)OCO4)SC2=S)cc1`, the inhibition is -4.44% (inactive).
Turning to `Cc1ccc(N2NC(=O)/C(=C/C=C/c3ccco3)C2=O)cc1C`, the inhibition is 31.6% (inactive).
As for `C=CCSc1nsc(NC(=O)Nc2cccc(C(C)=O)c2)n1`, the inhibition was -3.05% (inactive).
As for `Brc1ccc(CSc2ccc(-c3ccco3)nn2)cc1`, the inhibition was 3.25% (inactive).
Regarding `CC(C)(C)NC(=O)CSc1nnc(NC(=O)CCc2ccccc2)s1`, the inhibition is -6.73% (inactive).
`COc1ccc(CNS(=O)(=O)c2ccc(NC(=O)N3CCCCC3)cc2)cc1`: the inhibition was -6.52% (inactive).
Turning to `O=C(Nc1ccc(N2CCOCC2)cc1)c1ccc(-c2ccccc2[N+](=O)[O-])o1`, the inhibition was -10.2% (inactive).
For the compound `Cc1ccccc1/C=C\c1nc(O)c([N+](=O)[O-])c(=O)[nH]1`, the inhibition is 9.37% (inactive).
Take `Cc1cccc(N2CCN(C(C)C(=O)N3CCc4ccccc43)CC2)c1C` (stereo not given): the inhibition was -14.8% (inactive).
Take `COc1cc(NC(=O)CCS(=O)(=O)c2ccc3c(c2)oc(=O)n3C)cc(OC)c1`: the inhibition is 3.01% (inactive).
For `CC(=O)N/N=C/c1cc2c(cc1[N+](=O)[O-])OCO2`, the inhibition is 3.66% (inactive).
With `Cc1ccc(CSCC(N)C(=O)O)cc1` (stereo not given) the figure was 0.78% (inactive); with `Cc1ccc(S(=O)(=O)Oc2ccc(/C=N/NC(=O)c3ccncc3)cc2)cc1`, -3.55% (inactive).
Consider `COCCN(C(=O)CCC(=O)Nc1ccccn1)C(C(=O)NCCC(C)C)c1ccc(OC)cc1` (stereo not given), for which the inhibition was 0.66% (inactive).
In the case of `CC(=O)N1CCC(C(=O)Nc2nc(-c3ccccc3)ns2)CC1`, the inhibition was 1.62% (inactive).
Take `CS(=O)(=O)C1=NN2C(=N)/C(=C\c3ccc(OCCOc4ccccc4)cc3)C(=O)N=C2S1`: the inhibition was 7.31% (inactive).
For `Cc1cc2c(cc1C)N(C(=O)CN1C(=O)c3ccccc3C1=O)C(C)(C)c1ssc(=S)c1-2`, the inhibition was -5.01% (inactive).
For the compound `CC(C)CNC(=O)C(=O)Nc1ccc(N(C)C)cc1`, the inhibition is -3.21% (inactive).
With `CC(NS(=O)(=O)c1ccc(OCC(=O)N2CCCC2)cc1)c1ccccc1` (stereo not given) the figure was -5.83% (inactive); with `COCCNC(=O)Nc1ccc2nc(-c3ccco3)c(-c3ccco3)nc2c1`, 42.2% (active); with `Cc1ccc(-c2nn(-c3ccccc3)cc2/C=N/NC(=O)c2ccc3c(c2)OCO3)cc1`, 3.37% (inactive).
Regarding `CN1C/C(=C/c2cccs2)C(=O)/C(=C\c2cccs2)C1`, the inhibition is 9.92% (inactive).
Take `O=C(Nc1ccccc1)c1ccco1`: the inhibition is 10.7% (inactive).
Consider `CCOC(=O)C1=C(O)/C(=C/c2cc(C)n(-c3ccccc3)c2C)N=C1C`, for which the inhibition was 46.3% (active).
`COc1ccc(S(=O)(=O)N(C)CC(=O)N2CCCC2)cc1`: the inhibition was -9.23% (inactive).
Regarding `O=C(Oc1ccc(C(=S)N2CCOCC2)cc1)c1ccc(F)cc1`, the inhibition is -0.77% (inactive).
For the compound `CCC(NC(=O)c1ccccc1NC(=O)c1ccccc1)C(=O)NNC(=O)CSc1nc2ccccc2o1` (stereo not given), the inhibition was -3.35% (inactive).
For `Cc1cc(C(=O)N/N=C/c2ccccc2[N+](=O)[O-])c(C)o1`, the inhibition is 5.42% (inactive).
As to `COCCCNS(=O)(=O)c1cccc(S(=O)(=O)c2cccc(S(=O)(=O)NCCCOC)c2)c1`, the inhibition is 3.55% (inactive).
To `Cc1cc(/C=C2/C(=N)N3C(=NC2=O)SN=C3S(C)(=O)=O)c(C)n1-c1ccccc1` belongs 20% (inactive); to `CCC1(C(=O)c2ccccc2)C(c2cccc([N+](=O)[O-])c2)C1(C(=O)OC)C(=O)OC` (stereo not given), -10.6% (inactive).
For `CC(=O)C1=C(O)C(=O)N(c2cccnc2)C1c1ccc([N+](=O)[O-])cc1` (stereo not given), the inhibition was -3.05% (inactive).
Take `COc1ccc(C(=O)C2CCCN(C(=O)c3ccc(OC)o3)C2)c(C)c1` (stereo not given): the inhibition was -2.85% (inactive).
With `COc1ccc(C(=O)CC(=O)C(=O)Nc2cc([N+](=O)[O-])ccc2OC)cc1` the figure was 12.6% (inactive); with `CSc1c(SCc2ccccc2)cnn(Cc2ccccc2)c1=O`, 48.3% (active); with `O=C(NC(=S)Nc1ccccc1N1CCCCC1)c1ccc(F)cc1`, 1.82% (inactive).
